SMILES strings stand for the structures. Counter-ions that a name gives are not always drawn.

The nature of test [1]: Cytotoxic activity against human H460 cells by MTT method. In kind it is functional, cell-based. The conditions noted are these: NCI-H460. Put shortly: (§1)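 MTT assay on the cancer cell line. IC50 taken as the concentration that cuts absorbance to 50% of control. Values are means of three independent experiments.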
On the technique in general: Tetrazolium assays rely on reduction of a dye to a coloured formazan, in cell work by metabolically active cells.

A further test deals with HepG2. As to the kind of experiment: Cytotoxic activity against human HepG2 cells by MTT method. In kind it is functional, cell-based. In outline:
as §1

Test [2] is described as follows: Cytotoxic activity against human BGC823 cells by MTT method. The format is functional, cell-based. The conditions noted are these: BGC-823. In outline:
as §1

Another test deals with HCT-116. As to the kind of experiment: Cytotoxic activity against human HCT116 cells by MTT method. The format is functional, cell-based. In outline: as §1
The next test has as its system HeLa. As to the kind of experiment: Cytotoxic activity against human HeLa cells by MTT method. In kind it is functional, cell-based. In outline: as §1
A short description of test [3]: Inhibition of Saccharomyces cerevisiae alpha-glucosidase pre-incubated for 10 mins at 25 degC before addition of p-nitrophenyl-alpha-D-glucopyranoside substrate by UV absorption based assay. In outline: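 Yeast α-glucosidase at 1.0 U/mL in 0.1 M K3PO4 buffer, pH 6.9, mixed with test compound in DMSO. Preincubated 10 min at 25 °C, then started with PNPG (5.0 mM solution in the same buffer). A405 was read at once and again after 5 min at 25 °C. ΔA was compared with a DMSO control to give % inhibition and IC50, as means of three independent experiments.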

One may read the IC50 as the concentration at which inhibition is half-maximal. Low readings indicate inhibition by little substance, high ones a need for much substance. With `CC(C)C1=CC2=C(C(=O)C1=O)[C@]13CO[C@H]2C[C@H]1C(C)(C)C[C@H](O)C3`, the IC50 is greater than 10 µM in test [1]; greater than 10 µM in the test on HepG2; greater than 10 µM in test [2]; 7.3 µM in the test with HCT-116; greater than 10 µM with HeLa; greater than 1 mM in test [3].
As for `CC(C)C1=C[C@]23Oc4c(C(C)C)cc5c(c4O[C@@]2(C(=O)C1=O)C12COC3C[C@H]1C(C)(C)C[C@H](O)C2)C12COC5C[C@H]1C(C)(C)C[C@H](O)C2` (stereo not given in full), the IC50 in test [1] is 8.5 µM; in the test on HepG2, 5.2 µM; in test [2] it was 4.8 µM; with HCT-116, 6.3 µM; with HeLa, 5.2 µM; in test [3] it was greater than 1 mM.
For `CC(C)c1cc2c(c(O)c1O)[C@]13CO[C@H]2C[C@H]1C(C)(C)C[C@H](O)C3`, the IC50 in test [1] is greater than 10 µM; in the test on HepG2, greater than 10 µM; in test [2] it was greater than 10 µM; in the test on HCT-116 it was greater than 10 µM; in the test on HeLa, greater than 10 µM; in test [3] it was greater than 1 mM.
Consider `CC(C)C1=C[C@@]23Oc4c(C(C)C)cc5c(c4O[C@]2(C(=O)C1=O)C12COC3C[C@H]1C(C)(C)C[C@H](O)C2)C12COC5C[C@H]1C(C)(C)C[C@H](O)C2` (stereo not given in full), for which the IC50 was greater than 10 µM in test [1]; greater than 10 µM in the test with HepG2; greater than 10 µM in test [2]; greater than 10 µM with HCT-116; greater than 10 µM in the test on HeLa; greater than 1 mM in test [3].
For the compound `CC(=O)O[C@H]1C[C@@H](O)[C@@]2(C)C[C@@]3(O)OC(=O)C(C)=C3C[C@@H]2[C@H]1C`, the concentration for half-maximal inhibition (IC50) was greater than 10 µM in test [1]; greater than 10 µM with HepG2; greater than 10 µM in test [2]; greater than 10 µM with HCT-116; greater than 10 µM in the test on HeLa; greater than 1 mM in test [3].
Regarding `CC(=O)O[C@@H]1C[C@H](O)[C@H](C)[C@H]2CC3=C(C)C(=O)O[C@]3(O)C[C@@]21C`, the IC50 in test [1] is greater than 10 µM; with HepG2, greater than 10 µM; in test [2], greater than 10 µM; in the test with HCT-116 it was greater than 10 µM; in the test with HeLa, greater than 10 µM; in test [3], greater than 1 mM.
Consider `CC1=C2C[C@@H]3[C@@H](C)[C@@H](O)C[C@@H](O)[C@@]3(C)C[C@@]2(O)OC1=O`, for which the IC50 in test [1] was greater than 10 µM; in the test on HepG2 it was greater than 10 µM; in test [2] it was greater than 10 µM; with HCT-116, greater than 10 µM; in the test with HeLa, greater than 10 µM; in test [3] it was greater than 1 mM.
Consider `CC(=O)O[C@@H]1C(=O)C=C(C)[C@@H]2CC3=C(C)C(=O)O[C@@]3(O)C[C@@]12C`, for which the IC50 in test [1] was greater than 10 µM; in the test with HepG2 it was greater than 10 µM; in test [2], greater than 10 µM; in the test with HCT-116, greater than 10 µM; in the test on HeLa, greater than 10 µM; in test [3] it was greater than 1 mM.
For the compound `CC1=CC(=O)[C@@H](O)[C@]2(C)C[C@]3(O)OC(=O)C(C)=C3C[C@@H]12`, the IC50 in test [1] was greater than 10 µM; in the test with HepG2 it was greater than 10 µM; in test [2], greater than 10 µM; with HCT-116, greater than 10 µM; in the test on HeLa, greater than 10 µM; in test [3], 0.568 mM.
Consider `CC(=O)O[C@@H]1C(=O)C=C(C)[C@]2(O)CC3=C(C)C(=O)O[C@@]3(O)C[C@@]12C`, for which the IC50 is greater than 10 µM in test [1]; greater than 10 µM in the test on HepG2; greater than 10 µM in test [2]; greater than 10 µM in the test with HCT-116; greater than 10 µM with HeLa; 0.3 mM in test [3].
Turning to `C[C@H]1O[C@H](O[C@H]2[C@H](O)[C@@H](O)[C@@H](O[C@H]3[C@H](O)[C@@H](O)C(O)O[C@@H]3CO)O[C@@H]2CO)[C@H](O)[C@@H](O)[C@@H]1N[C@H]1C=C(CO)[C@@H](O)[C@H](O)[C@H]1O` (stereo not given in full) [ACARBOSE], the IC50 in test [3] was found to be 0.169 mM.
For the compound `COc1cccc2c1C(=O)c1c(O)c3c(c(O)c1C2=O)C[C@@](O)(C(=O)CO)C[C@@H]3O[C@H]1C[C@H](N)[C@H](O)[C@H](C)O1` [DOXORUBICIN HYDROCHLORIDE], the IC50 was found to be 0.24 µM in test [1], 0.24 µM in the test with HepG2, 0.76 µM in test [2] and 0.72 µM with HeLa.

These data come from ChEMBL document CHEMBL3580648, “Dimeric Abietane Diterpenoids and Sesquiterpenoid Lactones from Teucrium viscidum” (J Nat Prod, 2015).
